# High-throughput results as filed in PubChem BioAssay.
# GRK2 inh = compounds blocking aptamer binding on GRK2 – biochemical, human GRK2, bead flow cytometry, HTS, primary screen | Beta-adrenergic receptor kinase 1 (Homo sapiens), P25098 | FAM-aptamer displacement from GRK2 | inhibition of aptamer binding, % at 10 µM | 0.59% of 330,000 active | AID 488847, 2010;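 active = inhibition of aptamer binding above 40%, roughly 3 SD of noise, on plates passing a quality check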;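 note: median bead fluorescence of bound FAM aptamer so fluorescent compounds give negative values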
# STEP inh = STEP phosphatase inhibitors, primary screen, biochemical, fluorescence intensity, uHTS; AID 588621, 2011; 0.25% of 360,000 active; recombinant STEP, OMFP fluorogenic substrate; inhibition, % at 20 µM;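 active = inhibition at 20 µM, scaled per plate between control wells, above about 37%, limit read from the data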;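 note: 0% = DMSO with enzyme and substrate and 100% = substrate only without enzyme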
#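 Material: STEP (striatal-enriched tyrosine phosphatase) enzyme, cell-free; Compound dosing: 20 µM single dose in 1% DMSO; Technique: fluorescence read at 480 nm ex / 540 nm em; Times: reaction 20 min, ambient temperature; Medium: 50 mM Bis-Tris pH 6.0 with 2.5 mM DTT and 0.005% Tween 20; Also added: OMFP at 25 µM.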
# LMPTP block = LMPTP phosphatase inhibitors, primary screen, biochemical, fluorescence intensity, uHTS; Low molecular weight phosphotyrosine protein phosphatase (Homo sapiens), P24666; recombinant LMPTP-A, OMFP fluorogenic substrate; inhibition, % at 20 µM; 0.22% of 360,000 active; AID 651560, 2012;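 active = compounds that cut the enzyme signal by at least half of the control window in the single-dose screen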;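 note: plate controls were DMSO wells with enzyme plus substrate for no effect and substrate without enzyme for full effect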
# Target sequence (P24666 whole entry, looked up): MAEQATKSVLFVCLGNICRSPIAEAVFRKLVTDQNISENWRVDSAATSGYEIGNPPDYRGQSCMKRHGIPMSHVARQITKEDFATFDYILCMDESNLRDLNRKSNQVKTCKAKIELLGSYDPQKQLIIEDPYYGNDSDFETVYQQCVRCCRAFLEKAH
#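 Material: LMPTP-A; amount: 0.625 nM enzyme; doses: single 20 µM dose; times: reaction 50 min, room temperature, dark; technique: fluorescence intensity of OMFP turnover product; benchmarks: no-enzyme and uninhibited controls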
# DNMT1 inh = human DNMT1 methyltransferase inhibitors, primary screen, biochemical, molecular beacon, fluorescence, HinP1I cleavage, uHTS. AID 588458, 2011. 0.83% of 360,000 active. inhibition (reported as % activation of signal), % at 10 µM; in the data active = inhibition above about 50%
# SUMO1 PPI mod = modulators of SUMO1 protein-protein interactions, primary screen, biochemical, uHTS | Small ubiquitin-related modifier 1 (Homo sapiens), P63165 | SUMO1 binding to a labelled peptide, TR-FRET, 1 h | inhibition, % at 20 µM | 0.33% of 360,000 active; in the data active = inhibition above about 37%
# Target sequence (P63165 whole entry, looked up): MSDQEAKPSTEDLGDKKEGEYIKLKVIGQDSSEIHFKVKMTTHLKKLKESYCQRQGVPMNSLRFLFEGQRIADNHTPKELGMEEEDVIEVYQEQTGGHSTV
# Scp1 inh = Scp-1 phosphatase inhibitors, primary screen, biochemical, colorimetric, uHTS; Carboxy-terminal domain RNA polymerase II polypeptide A small phosphatase 1 (Homo …; 0.88% of 340,000 active; inhibition, % at 20 µM; Recombinant Scp1, phosphopeptide, malachite green phosphate absorbance;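 active = inhibition above about 50% at 20 µM, limit read from the data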;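 note: plate controls were DMSO wells with enzyme for no effect and wells lacking enzyme for full effect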
# Target sequence (Q9GZU7 76-261 limits assumed): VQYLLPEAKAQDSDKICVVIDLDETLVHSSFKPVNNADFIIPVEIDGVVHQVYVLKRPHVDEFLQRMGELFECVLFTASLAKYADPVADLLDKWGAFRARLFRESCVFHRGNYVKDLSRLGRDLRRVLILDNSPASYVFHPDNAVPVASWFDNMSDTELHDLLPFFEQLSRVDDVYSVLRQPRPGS
#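 Test system: SCP-1 catalytic domain; Buffer or medium: Acidic Tris acetate buffer with magnesium and detergent; Also added: Phosphorylated 17-residue peptide substrate; Compound: single 20 µM dose, 1% DMSO; Schedule: enzyme reaction 45 min at room temperature, colour 5 min, stabilisation 30 min; Signal: Phosphate-binding colour reagent, absorbance read at 630 nm.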
# Scp-1 conf = Scp-1 phosphatase inhibitors, retest, confirmation, biochemical, colorimetric, single concentration | shares compounds with Scp1 inh | recombinant SCP-1 catalytic domain, phosphate release, malachite green absorbance | inhibition, % at 20 µM | 61% of 2,500 active | AID 540281, 2011;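 note: plate controls were DMSO with enzyme for no effect and buffer wells lacking enzyme for full effect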
# MG interference = colorimetric readout interference by compounds, confirmation, artefact control for Scp-1 inhibitor project, biochemical, single concentration; shares compounds with Scp1 inh; Colorimetric interference counterscreen, malachite green absorbance 630 nm; apparent inhibition (interference), % at 20 µM; 2,500 tested, under 10 active;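 note: compounds added after enzyme reaction finished so only phosphate colour detection is probed; plate controls were DMSO wells with completed Scp-1 reaction for no effect and substrate wells lacking enzyme for full effect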
# Scp1 DSF = Scp-1 binding by thermal shift, confirmation, orthogonal assay for Scp-1 inhibitor project, biophysical, differential scanning fluorimetry; shares compounds with Scp1 inh; Recombinant SCP1, Sypro Orange thermal shift Tm; thermal shift relative to vanadate control, % at 40 µM; 25% of 1,500 active; AID 540329, 2011;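 active = substances whose mean melting-temperature shift, as a percentage of the reference inhibitor's shift, reaches about 5.3%, limit read from the data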;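 note: 0% = Tm of DMSO wells and 100% = Tm with sodium orthovanadate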
# An asterisk follows results filed as active; · = not tested or not shown. Most compounds without a hit are left out; they make up all but 2.1% or so of the library.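 Rule for the calls, unless noted: active = inhibition of at least 30% at 20 µM; inactive = the rest.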
SMILES,GRK2 inh,STEP inh,LMPTP block,DNMT1 inh,SUMO1 PPI mod,Scp1 inh,Scp-1 conf,MG interference,Scp1 DSF
CCOC(=O)C1=CCC(c2ccccc2C(F)(F)F)N(S(=O)(=O)c2ccc(C)cc2)C1 (stereo not given),·,0,2,-7,8,·,·,·,·
O=C1C(Cc2ccc(O)cc2)NC(=S)N1c1ccccc1 (stereo not given),0,0,0,-6,0,0,·,·,·
O=C(CSc1nnc(-c2ccncc2)n1-c1ccccc1)N1CCN(c2ccc(Cl)cc2)CC1,1,-1,-2,0,1,98*,5,-11,·
COc1ccc(CN2CC(C(=O)NCCCOC(C)C)CC2=O)cc1 (stereo not given),2,0,-3,-1,1,-13,-6,-7,·
Oc1c(Br)cc(/C=N/n2c(-c3ccccc3)n[nH]c2=S)c(O)c1Br,3,2,1,8,15,79*,88*,-5,4
N#CCC(=O)Nc1ccc(C(=O)OCC(=O)N2CCN(C(=O)c3ccco3)CC2)cc1,0,-1,6,0,22,90*,64*,1,-2
CCc1ccccc1NC(=O)CN(C)C(=O)c1cccc(S(=O)(=O)N2CCCCCC2)c1,2,3,-2,4,2,-8,·,·,·
O=C(Nc1nc2ccccc2s1)C1CCN(S(=O)(=O)c2cc([N+](=O)[O-])ccc2Cl)CC1,9,7,7,28,-11,68*,64*,-9,11*
CC1(C(=O)NCc2ccccc2)CSCC(=O)N1C1CC1 (stereo not given),·,·,-2,·,4,·,·,·,·
Cc1cccc(-c2nnn3c2nc(NCCc2ccc(S(N)(=O)=O)cc2)c2ccccc23)c1,0,0,40,42,-17,3,·,·,·
COC(=O)/C=C/c1ccccc1S(=O)(=O)N(Cc1ccccc1)Cc1ccco1,2,2,1,24,1,73*,30,-26,·
COc1ccc(NS(=O)(=O)c2cccc(C(=O)N/N=C/c3c(F)c(F)c(F)c(F)c3F)c2)cc1,·,0,21,-4,-5,75*,52*,-5,7.3*
CC12CCC(O)CC1=CCC1C2CCC2(C)C3=NN=CC3CC12 (stereo not given),·,0,-1,0,3,-5,·,·,·
CCOc1ncccc1C(=O)N(C)CC(=O)Nc1ccccc1SC,0,-6,0,4,-1,60*,-3,-7,·
CC1C(C#N)=C(N)OC2=C1C(=O)CC(c1ccccc1)C2 (stereo not given),4,2,-1,-1,-3,55*,-14,-9,·
COc1ccccc1OCc1nnc(SCC(=O)NCc2ccco2)n1Cc1ccco1,2,8,3,43,11,95*,88*,3,2
N#Cc1ccc(OCC(=O)Nc2cccc(S(=O)(=O)NC3=NCCCCC3)c2)cc1,2,0,1,7,6,97*,50*,-14,-5
O=C1CCC(=O)c2ccc3c4c(ccc1c24)CC3,·,3,7,25,-36,-1,·,·,·
CCC(C)c1ccccc1NC(=O)c1cccc(-n2cnnn2)c1 (stereo not given),1,-3,0,-4,-2,73*,-1,-10,·
COc1cccc(NC(=S)NC(Cc2ccccc2)c2ccccc2)c1 (stereo not given),·,6,2,8,6,·,·,·,·
O=C1NC(=Nc2ccccc2)S/C1=C\c1cccnc1,1,6,4,1,-17,67*,10,-4,·
CCN(CCCCN1C(=O)c2ccccc2C1=O)c1ccc2c(c1)C(=O)N(C)C2=O,4,2,6,31,-15,67*,68*,-11,1
CCCCc1ccc(S(=O)(=O)Nc2cc(C)on2)cc1,0,2,-1,0,-4,70*,-19,-21,·
CCOC(=O)CC[C@H](NC(=O)Cn1cnc2c(NCc3ccccc3)ncnc21)C(=O)OCC,1,-2,0,4,-1,4,·,·,·
CCOC(=O)c1c(-c2cccs2)csc1NC(C)=O,1,-1,-1,-3,-4,-3,·,·,·
SMILES,GRK2 inh,STEP inh,LMPTP block,DNMT1 inh,SUMO1 PPI mod,Scp1 inh,Scp-1 conf,MG interference,Scp1 DSF
O=C1N=c2ccccc2=C1c1sc(Nc2cccc(O)c2)nc1O,0,12,16,-4,-1,20,·,·,·
CCOc1ccc(C(=O)Nc2cccc(-c3cc4ccccc4oc3=O)c2)cc1[N+](=O)[O-],1,9,2,-1,-5,93*,28,-11,·
COc1cc(OC)c2ccc(=O)oc2c1C(CC(=O)N1CCCC(C)C1)c1ccc2c(c1)OCO2 (stereo not given),8,6,3,46,2,56*,54*,-9,-3
O=C(Cc1n[nH]c(=O)c2ccccc12)OCC(=O)c1ccc(F)cc1,0,1,0,0,6,-6,·,·,·
COc1ccc(-c2nnc(SCC(=O)Nc3sc4c(c3C#N)CCCC4)n2-c2ccccc2)cc1,1,2,1,45,3,-8,·,·,·
CCOC(=O)c1c(NC(=O)COC(=O)c2ccc(NC(=O)CC#N)cc2)sc(C(=O)NC)c1C,0,1,40,-10,57*,58*,62*,-13,-2
Nc1cc2c(cc1[N+](=O)[O-])OCO2,13,4,19,24,-11,58*,58*,-5,4
